Test results taken from ChEMBL document CHEMBL2346617, “Euryspongins A-C, three new unique sesquiterpenes from a marine sponge Euryspongia sp” (Bioorg Med Chem Lett, 2013).
Activity calls are given as the source filed them. No cut-off for these calls is given here.

Assays:
[1] = target: T1, Tyrosine-protein phosphatase non-receptor type 1 (Homo sapiens) (UniProt P18031); experiment: Inhibition of PTP1B (unknown origin) at 35 to 40 uM
T1 sequence (whole entry): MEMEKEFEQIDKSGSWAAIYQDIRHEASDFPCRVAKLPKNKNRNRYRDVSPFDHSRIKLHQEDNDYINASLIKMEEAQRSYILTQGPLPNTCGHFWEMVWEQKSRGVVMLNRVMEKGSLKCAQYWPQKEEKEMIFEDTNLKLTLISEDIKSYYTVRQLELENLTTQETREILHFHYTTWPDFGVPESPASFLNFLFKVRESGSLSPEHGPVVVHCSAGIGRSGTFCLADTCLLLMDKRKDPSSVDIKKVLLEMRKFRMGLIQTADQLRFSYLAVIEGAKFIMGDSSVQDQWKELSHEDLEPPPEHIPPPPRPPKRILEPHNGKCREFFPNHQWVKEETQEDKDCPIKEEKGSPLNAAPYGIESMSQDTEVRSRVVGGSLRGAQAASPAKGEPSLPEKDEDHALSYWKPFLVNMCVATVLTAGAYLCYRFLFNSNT

Jurkat = experiment: Antiproliferative activity against human Jurkat cells at 45 uM; assay type: functional, cell-based
How it was run: (§1)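 Proliferation of human cancer cell lines HCT-15 (colon) and Jurkat (T-cell lymphoma) was tested at a single concentration of 45 μM per compound.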

HCT-15 = experiment: Antiproliferative activity against human HCT15 cells at 45 uM; assay type: functional, cell-based; how it was run: as §1
[2] = target: T2, Tyrosine-protein phosphatase non-receptor type 1 (Homo sapiens, UniProt P18031); experiment: Inhibition of PTP1B (unknown origin)
T2 sequence (P18031 whole entry): T1 sequence (whole entry)

| inhibition [1] | IC50 [2] | Compound | inhibition (Jurkat) | inhibition (HCT-15) |
| --- | --- | --- | --- | --- |
| inactive | – | CC1=C[C@@H]2CC(C)(C)[C@H]1C[C@H](O)C1=CC(=O)O[C@@H]12 (relative stereo) | inactive | inactive |
| inactive | – | CC1=C[C@@H]2CC(C)(C)[C@H]1C[C@H](O)c1ccoc12 (relative stereo) | inactive | inactive |
| inactive | – | CO[C@]12OC(=O)C=C1[C@@H](O)C[C@H]1C(C)=C[C@@H]2CC1(C)C (relative stereo) | inactive | inactive |
| – | 3.6 µM | CC1=C[C@@H]2CC(C)(C)[C@H]1/C=C\c1ccoc12 (relative stereo) [REL-DEHYDROEURYSPONGIN A] | inactive | inactive |
